# Calls of active or inactive are those of the source. The calls are words filed in the database; no cut-off is given here. Starred links: 1 amine or outer side, 2 acyl side, 3 side chain; linkers in the order of their positions; H or OH if unused. Residues, ends and D or L forms follow the SMILES beside them. Groups on a side chain read outwards from the residue. *: point of attachment. εLys = N[C@@H](CCCCN[*:1])C(=O)[*:2]; ClZ = O=C(OCc1ccccc1Cl)*
# How the values were obtained:
# [1] = test system: Acinetobacter baumannii; test: Antibacterial activity against Acinetobacter baumannii ATCC 19606 after 18 to 24 hrs by serial broth microdilution susceptibility test; assay type: functional; conditions: ATCC 19606 = CIP 70.34 = JCM 6841
# Method in brief: (§1)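 MIC determined by serial microdilution in microplates. Candida inocula were prepared in L-glutamine-deficient RPMI-1640 medium.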
# [2] = test system: Candida albicans; test: Antifungal activity against Candida albicans ATCC 90028 after 24 to 48 hrs by serial broth microdilution susceptibility test; assay type: functional; method in brief: as §1
# [3] = test system: Staphylococcus aureus; test: Antibacterial activity against Staphylococcus aureus ATCC 25923 after 18 to 24 hrs by serial broth microdilution susceptibility test; assay type: functional; method in brief: as §1
# [4] = test system: Escherichia coli; test: Antibacterial activity against Escherichia coli ATCC 25922 after 18 to 24 hrs by serial broth microdilution susceptibility test; assay type: functional; method in brief: as §1
# [5] = test system: Bordetella bronchiseptica; test: Antibacterial activity against Bordetella bronchiseptica ATCC 4617 after 18 to 24 hrs by serial broth microdilution susceptibility test; assay type: functional; method in brief: as §1
# [6] = test system: Pseudomonas aeruginosa; test: Antibacterial activity against Pseudomonas aeruginosa ATCC 27853 after 18 to 24 hrs by serial broth microdilution susceptibility test; assay type: functional; method in brief: as §1
# [7] = test system: Staphylococcus aureus; test: Antibacterial activity against Staphylococcus aureus ATCC 43300 after 18 to 24 hrs by serial broth microdilution susceptibility test; assay type: functional; method in brief: as §1
# [8] = test system: Escherichia coli; test: Antibacterial activity against Escherichia coli ATCC BAA-198 after 18 to 24 hrs by serial broth microdilution susceptibility test; assay type: functional; method in brief: as §1
# [9] = test system: Klebsiella pneumoniae subsp. pneumoniae; test: Antibacterial activity against Klebsiella pneumoniae subsp. pneumoniae ATCC 13882 after 18 to 24 hrs by serial broth microdilution susceptibility test; assay type: functional; method in brief: as §1
# [10] = test system: Candida parapsilosis; test: Antifungal activity against Candida parapsilosis ATCC 22019 after 24 to 48 hrs by serial broth microdilution susceptibility test; assay type: functional; conditions: Lodderomyces parapsilosis; method in brief: as §1
# [11] = test system: Pichia kudriavzevii; test: Antifungal activity against Candida krusei ATCC 6258 after 24 to 48 hrs by serial broth microdilution susceptibility test; assay type: functional; method in brief: as §1
# [12] = Toxicity in human erythrocytes assessed as hemolysis at 100 uM after 30 mins by spectrophotometry; assay type: cell-based, Erythrocyte; conditions: read-out: Activity
# Method in brief: (§2)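 Human erythrocytes suspended in PBS were exposed to lipopeptides at 0.001–0.4 mmol/l and hemolysis was measured.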
# [13] = (§3) Inhibition of beta (1,3) glucan synthase in Candida albicans cell membrane using UDP-Glc as substrate assessed as aniline blue-glucan complex formation by microtiter-based fluorescence method
# Method in brief: (§4)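 β(1,3)-glucan synthase in the membrane fraction of C. albicans was assayed by a microtiter-based fluorescence method across a concentration range. Values are means of three independent experiments (SD); IC50 was determined.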
# [14] = Toxicity in human erythrocytes assessed as hemolysis at above MIC after 30 mins by spectrophotometry; assay type: cell-based; conditions: erythrocyte, 0.5 h; method in brief: as §2
# [15] = Toxicity in human erythrocytes suspended in L-glutamine deficient RPMI-1640 assessed as hemolysis after 30 mins by spectrophotometry relative to human erythrocytes suspended in PBS buffer; assay type: cell-based; conditions: erythrocyte, 0.5 h
# Method in brief: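 Hemolysis was measured for human erythrocytes resuspended in L-glutamine-deficient RPMI-1640 (the Candida MIC medium) and compared with erythrocytes suspended in PBS.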
# [16] = test system: Candida albicans; test: Antifungal activity against Candida albicans ATCC 10231 assessed as leakage of intracellular contents at 4 uM after 2 hrs by scanning electron microscopy; assay type: functional, organism-based
# [17] = test system: Candida albicans; test: Antifungal activity against Candida albicans ATCC 10231 assessed as pseudohyphae formation at 14 uM after 6 hrs by calcofluor white and aniline blue staining-based fluorescence microscopy; assay type: functional, organism-based
# Method in brief: (§5)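 C. albicans ATCC 10231 yeast cells were incubated with compound for 6 h, at up to 2×MIC. Chitin was stained with Calcofluor White and glucan with Aniline Blue, then cells were examined by fluorescence microscopy against untreated controls.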
# [18] = test system: Candida albicans; test: Antifungal activity against Candida albicans ATCC 10231 assessed as alteration in cell envelope at 4 uM after 2 hrs by scanning electron microscopy; assay type: functional, organism-based
# [19] = test system: Candida albicans; test: Antifungal activity against Candida albicans ATCC 10231 assessed as morphological changes at < 7 uM after 6 hrs by calcofluor white and aniline blue staining-based fluorescence microscopy; assay type: functional, organism-based; method in brief: as §5
# [20] = test system: Candida albicans; test: Antifungal activity against Candida albicans ATCC 10231 assessed as loss of integrity at 10 uM after 2 hrs by scanning electron microscopy; assay type: functional, organism-based
# [21] = test system: Candida albicans; test: as §3; method in brief: as §4
# [22] = test system: Candida albicans; test: Antifungal activity against Candida albicans ATCC 10231 assessed as increase in intracellular potassium release after 30 mins; assay type: functional, organism-based
# Method in brief: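 Efflux of K+ from C. albicans cells was monitored continuously with a potassium-selective electrode. Release was expressed relative to a positive control, and EK50 was taken as the concentration releasing 50% of intracellular potassium.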
# [23] = Toxicity in human erythrocytes assessed as hemolysis at 50 uM after 30 mins by spectrophotometry; assay type: cell-based, Erythrocyte; conditions: read-out: Activity; method in brief: as §2
Structure (SMILES),MIC [1] [µM],MIC [2] [µM],MIC [3] [µM],MIC [4] [µM],MIC [5] [µM],MIC [6] [µM],MIC [7] [µM],MIC [8] [µM],MIC [9] [µM],MIC [10] [µM],MIC [11] [µM],other results
NC(=O)[C@H](Cc1ccccc1)NC(=O)[C@H](CCCCNC(=O)[C@@H](N)CCCCNC(=O)OCc1ccccc1Cl)NC(=O)[C@@H](N)CCCCNC(=O)OCc1ccccc1Cl (H-Lys(ClZ)-Lys([εLys-ClZ])-Phe-NH2),67,33,33,33,8,67,17,16,34,33,33,
CC1(C)S[C@@H]2[C@H](NC(=O)Cc3ccccc3)C(=O)N2[C@H]1C(=O)O [PENICILLIN G],,,6.6,,,,,,,,,
CCCCCCCCNC(=O)[C@H](Cc1ccccc1)NC(=O)[C@H](CCCCNC(=O)[C@H](CCCCN)NC(=O)OCc1ccccc1Cl)NC(=O)[C@H](CCCCN)NC(=O)OCc1ccccc1Cl,> 256,32,16,32,8,32,16,32,128,16,16,"hemolysis at 0.5 h, 100 µM [12]: 10%"
O=C/C=C/c1ccccc1 [CINNAMALDEHYDE],,,,,,,,,,,,IC50 [13]: 1150 µM
OC(Cn1cncn1)(Cn1cncn1)c1ccc(F)cc1F [FLUCONAZOLE],,13,,,,,,,,,,
CCCCCCCCCCCCNC(=O)[C@H](Cc1ccccc1)NC(=O)[C@H](CCCCNC(=O)[C@@H](N)CCCCN)NC(=O)[C@@H](N)CCCCN.Cl.Cl.Cl.Cl,> 256,16,8,32,8,64,4,64,> 256,4,4,Activity [14]: Toxic; Activity [15]: Non-toxic
CCCCCCCCCCCCNC(=O)[C@H](Cc1ccccc1)NC(=O)[C@H](CCCCNC(=O)[C@@H](N)CCCCNC(=O)OCc1ccccc1Cl)NC(=O)[C@@H](N)CCCCNC(=O)OCc1ccccc1Cl.Cl.Cl,114,7,28,56,14,114,28,64,114,7,7,"Activity [16]: Active; Activity [17]: Active; Activity [18]: Active; Activity [19]: inactive; Activity [20]: Active; Activity [15]: Toxic; inhibition [21]: Dose-dependent effect; IC50 [13]: 51 µM; hemolysis at 0.5 h, 100 µM [12]: 10%; Activity [22]: Dose-dependent effect; EC50 ([22]; Candida albicans, ATCC 10231, 0.5 h): 13 µM"
CCCCCCCCNC(=O)[C@H](Cc1ccccc1)NC(=O)[C@H](CCCCNC(=O)[C@H](CCCCN)NC(=O)OCc1ccccc1)NC(=O)[C@H](CCCCN)NC(=O)OCc1ccccc1,128,32,32,30,8,32,16,8,128,16,16,"hemolysis at 0.5 h, 50 µM [23]: 10%"
